{"source": "paper PMC2978023", "about": "(Journal of immunology (Baltimore, Md. : 1950), 2008)", "key": {"[1]": {"test_system": "PMN", "conditions": "cited from earlier work; for effect on PMN apoptosis: ref [6]–[9]"}, "[2]": {"target": "recombinant purified β2 subunit (Homo sapiens, UniProt P05107)", "sequence (P05107 23-769)": "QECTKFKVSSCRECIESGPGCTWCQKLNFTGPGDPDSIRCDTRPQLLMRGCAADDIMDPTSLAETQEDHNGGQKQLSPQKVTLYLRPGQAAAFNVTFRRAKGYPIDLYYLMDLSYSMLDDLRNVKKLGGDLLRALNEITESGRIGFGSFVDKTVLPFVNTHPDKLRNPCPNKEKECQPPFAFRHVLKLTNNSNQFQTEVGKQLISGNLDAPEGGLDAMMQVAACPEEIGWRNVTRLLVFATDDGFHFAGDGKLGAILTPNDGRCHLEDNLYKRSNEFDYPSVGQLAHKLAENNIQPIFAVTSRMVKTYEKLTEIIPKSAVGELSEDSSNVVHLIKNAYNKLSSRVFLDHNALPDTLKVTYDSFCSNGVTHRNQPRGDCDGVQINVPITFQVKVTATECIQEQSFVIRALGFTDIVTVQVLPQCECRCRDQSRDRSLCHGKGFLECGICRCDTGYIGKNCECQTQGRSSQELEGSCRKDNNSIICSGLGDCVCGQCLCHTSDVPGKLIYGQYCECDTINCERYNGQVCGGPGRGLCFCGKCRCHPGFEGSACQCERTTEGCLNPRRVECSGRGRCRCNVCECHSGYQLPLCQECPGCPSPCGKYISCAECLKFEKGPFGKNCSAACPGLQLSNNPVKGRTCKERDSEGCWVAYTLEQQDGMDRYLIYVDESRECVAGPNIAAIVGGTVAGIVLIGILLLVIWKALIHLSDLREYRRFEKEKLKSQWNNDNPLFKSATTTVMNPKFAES", "assay": "Solid-phase binding to purified β2 subunit", "conditions": "for recognition by individual integrin subunits (in words): solid-phase binding, αM versus β2", "summary_of_the_method": "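Purified recombinant αMβ2, αM or β2 (from HEK293 lines) was coated overnight at 4°C in TBS with 10 mM n-octyl-β-D-glucopyranoside and postcoated with 0.5% PVP for 1 h at 37°C. Biotinylated Plg or Ang(1–4) (0–10 μM) was bound for 2 h at 37°C in the same buffer plus 1 mM CaCl₂/MgCl₂. Binding was detected with alkaline phosphatase–avidin and pNPP at A405. Kd came from a one-site binding fit.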"}, "[3]": {"test_system": "human PMNs", "conditions": "16 h"}, "[4]": {"test_system": "Akt", "assay": "Akt phosphorylation in PMNs, Western blot", "format": "cell-based, human", "conditions": "PMN stimulated with 1 nM PMA, 30 min, 37 °C; proteins 1 μM, peptides 100 μM", "summary_of_the_method": "(§1)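 Human PMNs stimulated with 1 nM PMA were incubated with ligands for 30 min at 37°C in HBSS with 1 mM CaCl₂, 1 mM MgCl₂, 0.1% BSA, pH 7.4. Cells were lysed in ice-cold Tris/EDTA/detergent buffer with phosphatase and protease inhibitors. Equal protein was immunoblotted for phospho- and total Akt or ERK1/2, with actin. Inhibition arm: 20 min pretreatment at 37°C with 10 μM Akt inhibitor, 50 μM PD98059, 50 nM NIF, or F(ab′)₂ anti-αM or anti-MHC-1 (20 μg/ml), then 1 μM Plg.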"}, "[5]": {"test_system": "Bax", "assay": "Bax cleavage in PMN lysates, Western blot", "format": "cell-based, human", "conditions": "PMN lysate, 16 h; proteins 1 μM, peptides 100 μM; six donors"}, "[6]": {"test_system": "caspase-3", "assay": "Caspase-3 cleavage in PMN lysates, Western blot", "format": "cell-based, human", "conditions": "PMN lysate, 16 h; proteins 1 μM, peptides 100 μM; six donors"}, "[7]": {"test_system": "αMβ2 on K562 cells", "assay": "Soluble ligand binding to K562 cells expressing αMβ2, FACS", "parameters": "species or system human", "conditions": "40 min, 37 °C", "summary_of_the_method": "(§2)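 Transiently transfected K562 cells were incubated with soluble Alexa 488-labelled Plg or Ang(1–4) for 40 min at 37°C in HBSS containing 1 mM CaCl₂ and 1 mM MgCl₂. Cells were washed twice and bound ligand was quantified by FACS; three independent experiments. For inhibition, cells were pretreated for 20 min at 37°C with function-blocking anti-αM or anti-β2 mAbs (20 μg/ml) or NIF (20 nM).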"}, "[8]": {"test_system": "β2 subunit on K562 cells", "assay": "Soluble ligand binding to K562 cells expressing β2, FACS", "parameters": "species or system human", "conditions": "40 min, 37 °C", "summary_of_the_method": "as §2"}, "[9]": {"test_system": "caspase-8", "assay": "Caspase-8 cleavage in PMN lysates, Western blot", "format": "cell-based, human", "conditions": "PMN lysate, 16 h; proteins 1 μM, peptides 100 μM; six donors"}, "[10]": {"test_system": "Bax", "assay": "Bax cleavage in K562 cell lysates, Western blot", "format": "cell-based, human", "conditions": "K562 αMβ2 transfectants, 24 h, 37 °C; proteins 1 μM, peptides 100 μM"}, "[11]": {"test_system": "αM subunit on K562 cells", "assay": "Soluble ligand binding to K562 cells expressing αM, FACS", "parameters": "species or system human", "conditions": "40 min, 37 °C", "summary_of_the_method": "as §2"}, "[12]": {"test_system": "mock-transfected K562 cells", "assay": "Apoptosis of mock-transfected K562 cells, annexin V, FACS", "format": "cell-based, human", "conditions": "16 h, 37 °C; proteins 1 μM, peptides 100 μM; no ligand 81 ± 8; mean ± SEM, n = 5"}, "[13]": {"test_system": "caspase-3", "assay": "Caspase-3 cleavage in K562 cell lysates, Western blot", "format": "cell-based, human", "conditions": "K562 αMβ2 transfectants, 24 h, 37 °C; proteins 1 μM, peptides 100 μM"}, "[14]": {"test_system": "caspase-8", "assay": "Caspase-8 cleavage in K562 cell lysates, Western blot", "format": "cell-based, human", "conditions": "K562 αMβ2 transfectants, 24 h, 37 °C; proteins 1 μM, peptides 100 μM"}, "[15]": {"test_system": "αMβ2", "assay": "αMβ2 clustering on PMNs, fluorescence microscopy", "format": "cell-based, human", "conditions": "4 h, 37 °C; proteins 1 μM, peptides 100 μM; anti-αM OKMI staining; four donors", "summary_of_the_method": "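Human PMNs were exposed to ligands (proteins 1 μM, peptides 100 μM) for 4 h at 37°C, or to 1 μM Plg together with clustering inhibitors at the final concentrations used in apoptosis assays. Cells were fixed in 4% paraformaldehyde and stained with anti-αM mAb OKMI plus Alexa 488 goat anti-mouse IgG. They were cytospun, mounted and imaged by fluorescence microscopy (×40/0.7 NA); PMNs came from four donors.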"}, "[16]": {"test_system": "ERK1/2", "assay": "ERK1/2 phosphorylation in transfected K562 cells, Western blot", "format": "cell-based, human", "conditions": "37 °C; for ERK1/2 activation, αM cells: K562 expressing αM, 30 min; for ERK1/2 activation, αMβ2 cells: K562 expressing αMβ2, 30 min; for ERK1/2 phosphorylation, mock and β2 cells: K562 mock or expressing β2, 30 min", "summary_of_the_method": "(§3)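 Transiently transfected K562 cells (αM, β2, αMβ2 or mock) were exposed to ligands for 30 min at 37°C and lysed in ice-cold buffer. Equal protein was run on SDS-PAGE and blotted with the PathScan Multiplex Western Cocktail I, then reprobed for total ERK1/2; blots shown are representative of three experiments.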"}, "[17]": {"test_system": "Akt", "assay": "Akt phosphorylation in transfected K562 cells, Western blot", "format": "cell-based, human", "conditions": "37 °C; for Akt phosphorylation, αM, β2 and mock cells: K562 expressing αM or β2, or mock-transfected, 30 min; for Akt phosphorylation, αMβ2 cells: K562 expressing αMβ2, 30 min", "summary_of_the_method": "as §3"}, "[18]": {"test_system": "ERK1/2", "assay": "ERK1/2 phosphorylation in PMNs, Western blot", "format": "cell-based, human", "conditions": "PMN stimulated with 1 nM PMA, 30 min, 37 °C; proteins 1 μM, peptides 100 μM", "summary_of_the_method": "as §1"}, "[19]": {"test_system": "αMβ2 on PMN", "assay": "Soluble Alexa 488-labeled ligand binding to PMN, FACS", "parameters": "species or system human", "conditions": "clustering inhibitor, 1 h, 37 °C, mean ± SEM, n = 3", "summary_of_the_method": "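Human PMNs were incubated for 1 h at 37°C in HBSS/Ca²⁺/Mg²⁺ with soluble Alexa 488-labelled Plg or Fg, with or without clustering inhibitors. After two buffer washes, bound ligand was read by FACS; mean ± SEM, n = 3.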"}}, "note": "Ends that are not written are not given here."}
{"substance": "GM-CSF: agent that promotes PMN responsiveness", "values": [{"measurement": "effect on PMN apoptosis", "setting": "[1]", "result": "delay PMN apoptosis"}]}
{"substance": "IL-8: agent that promotes PMN responsiveness", "values": [{"measurement": "effect on PMN apoptosis", "setting": "[1]", "result": "delay PMN apoptosis"}]}
{"substance": "KIIPFNRLTIG [P2-C]", "values": [{"measurement": "Kd", "setting": "[2]", "result": 50, "unit": "nM"}, {"measurement": "PMN early/late apoptosis (% annexin V+ cells), no inhibitor", "setting": "[3]; 100 μM", "result": "20.1 ± 4", "unit": "%"}]}
{"substance": "TNF-α", "values": [{"measurement": "effect on PMN death", "setting": "[1]", "result": "promote PMN death"}]}
{"substance": "angiostatin [Ang(1–4)]", "values": [{"measurement": "Akt phosphorylation", "setting": "[4]", "result": "negligible"}, {"measurement": "22-kDa Bax fragment", "setting": "[5]", "result": "detected"}, {"measurement": "18-kDa caspase-3 fragment", "setting": "[6]", "result": "detected"}, {"measurement": "soluble ligand binding, αMβ2 cells (in words)", "setting": "[7]", "result": "bound both ligands"}, {"measurement": "soluble ligand binding, β2 cells (in words)", "setting": "[8]", "result": "failed to bind soluble Ang([1]– [4])"}, {"measurement": "caspase-8 fragment", "setting": "[9]", "result": "detected"}, {"measurement": "Bax cleavage product, αMβ2 cells", "setting": "[10]", "result": "present"}, {"measurement": "soluble ligand binding, αM cells (in words)", "setting": "[11]", "result": "bound both ligands"}, {"measurement": "K562 early/late apoptosis (% annexin V+ cells), mock", "setting": "[12]", "result": "78 ± 8", "unit": "%"}, {"measurement": "caspase-3 cleavage product, αMβ2 cells", "setting": "[13]", "result": "present"}, {"measurement": "recognition by individual integrin subunits (in words)", "setting": "[2]", "result": "recognized only by the αM and not by the β2 subunit"}, {"measurement": "caspase-8 cleavage product, αMβ2 cells", "setting": "[14]", "result": "present"}, {"measurement": "αMβ2 macroclusters on PMN surface", "setting": "[15]", "result": "did not support αMβ2 clustering"}, {"measurement": "ERK1/2 activation, αM cells", "setting": "[16]", "result": "poorly induced"}, {"measurement": "ERK1/2 activation, αMβ2 cells", "setting": "[16]", "result": "poorly induced"}, {"measurement": "ERK1/2 phosphorylation, mock and β2 cells", "setting": "[16]", "result": "poorly induced"}, {"measurement": "Akt phosphorylation, αM, β2 and mock cells", "setting": "[17]", "result": "failed to induce Akt activation"}, {"measurement": "Akt phosphorylation, αMβ2 cells", "setting": "[17]", "result": "failed to induce Akt activation"}]}
{"substance": "fibrinogen [Fg]", "values": [{"measurement": "Akt phosphorylation", "setting": "[4]", "result": "robust Akt phosphorylation"}, {"measurement": "22-kDa Bax fragment", "setting": "[5]", "result": "absent"}, {"measurement": "effect on PMN apoptosis", "setting": "[1]", "result": "delay PMN apoptosis"}, {"measurement": "18-kDa caspase-3 fragment", "setting": "[6]", "result": "absent"}, {"measurement": "soluble ligand binding, αMβ2 cells (in words)", "setting": "[7]", "result": "bound soluble Fg"}, {"measurement": "soluble ligand binding, β2 cells (in words)", "setting": "[8]", "result": "bound soluble Fg"}, {"measurement": "caspase-8 fragment", "setting": "[9]", "result": "absent"}, {"measurement": "Bax cleavage product, αMβ2 cells", "setting": "[10]", "result": "not detected"}, {"measurement": "soluble ligand binding, αM cells (in words)", "setting": "[11]", "result": "bound soluble Fg"}, {"measurement": "K562 early/late apoptosis (% annexin V+ cells), mock", "setting": "[12]", "result": "72 ± 13", "unit": "%"}, {"measurement": "caspase-3 cleavage product, αMβ2 cells", "setting": "[13]", "result": "not detected"}, {"measurement": "recognition by individual integrin subunits (in words)", "setting": "[2]", "result": "engage both integrin subunits"}, {"measurement": "caspase-8 cleavage product, αMβ2 cells", "setting": "[14]", "result": "not detected"}, {"measurement": "αMβ2 macroclusters on PMN surface", "setting": "[15]", "result": "detected"}, {"measurement": "ERK1/2 activation, αM cells", "setting": "[16]", "result": "strongly induced"}, {"measurement": "ERK1/2 activation, αMβ2 cells", "setting": "[16]", "result": "strongly induced"}, {"measurement": "ERK1/2 phosphorylation, mock and β2 cells", "setting": "[16]", "result": "poorly induced"}, {"measurement": "Akt phosphorylation, αM, β2 and mock cells", "setting": "[17]", "result": "not in K562 cells expressing the individual αM or β2 subunits (Fig. 6A) or mock-transfected cells"}, {"measurement": "Akt phosphorylation, αMβ2 cells", "setting": "[17]", "result": "robust Akt phosphorylation"}, {"measurement": "ERK1/2 activation", "setting": "[18]", "result": "induced ERK1/2 activation"}]}
{"substance": "methyl-β-cyclodextrin [MβCD]", "values": [{"measurement": "ligand binding, inhibitor, no ligand (background)", "setting": "[19]", "result": "3.09 ± 0.4", "unit": "MFI"}, {"measurement": "PMN early/late apoptosis (% annexin V+ cells), inhibitor + Fg", "setting": "[3]; clustering inhibitor + Fg 1 μM, 37 °C, mean ± SEM, n = 5", "result": "59.3 ± 15", "unit": "%"}, {"measurement": "PMN early/late apoptosis (% annexin V+ cells), inhibitor + P1", "setting": "[3]; clustering inhibitor + P1 100 μM, 37 °C, mean ± SEM, n = 5", "result": "66.3 ± 18", "unit": "%"}, {"measurement": "PMN early/late apoptosis (% annexin V+ cells), inhibitor + P2-C", "setting": "[3]; clustering inhibitor + P2-C 100 μM, 37 °C, mean ± SEM, n = 5", "result": "75.6 ± 17", "unit": "%"}, {"measurement": "PMN early/late apoptosis (% annexin V+ cells), inhibitor + Plg", "setting": "[3]; clustering inhibitor + Plg 1 μM, 37 °C, mean ± SEM, n = 5", "result": "75.0 ± 13", "unit": "%"}]}
